Test results published in ChEMBL document CHEMBL1138845, “Design of non-nucleoside inhibitors of HIV-1 reverse transcriptase with improved drug resistance properties. 2” (J Med Chem, 2004).

Test system: Human immunodeficiency virus 1
Assay: Inhibitory concentration against wild type human immunodeficiency virus type 1 was determined by recombinant virus assay
Type: functional, organism-based
Outline: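 Isogenic recombinant HIV-1 carrying wild-type RT, tested in parallel with a panel of NNRTI-resistant RT mutants built on the same background; activity reported as IC50.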

Compound	IC50 [nM]
CCOc1c(O)nc2ccc(Cl)cc2c1OCC1CCC1	340
CCCc1c(OC2CCCCC2)c2cc(Cl)ccc2[nH]c1=O	32
CCCc1c(O)nc2ccc(Br)cc2c1OC1CCCC1	49
CCCc1c(O)nc2ccc(F)cc2c1OCC1CCC1	63
CCC(C)c1c(O)nc2ccc(Cl)cc2c1OC1CCCC1 (stereo not given)	9.3
CCOc1c(O)nc2ccc(F)cc2c1OCC1CCC1	580
CCCc1c(O)nc2ccc(Cl)cc2c1OCC1CCC1	36

Test system: HeLa
Assay: Inhibitory concentration against human immunodeficiency virus type 1 (with V108I resistant mutation) was determined in HeLa-CD4 MAGI assay
Type: functional, cell-based
Outline: (§1)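 Tested against a panel of recombinant, isogenic HIV-1 viruses, wild type and NNRTI-resistant strains carrying engineered single or double RT mutations. The readout was IC50.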

Compound	IC50 [nM]
CCOc1c(O)nc2ccc(Cl)cc2c1OCC1CCC1	890
CCCc1c(OC2CCCCC2)c2cc(Cl)ccc2[nH]c1=O	180
CCCc1c(O)nc2ccc(Br)cc2c1OC1CCCC1	120
CCCc1c(O)nc2ccc(F)cc2c1OCC1CCC1	290
CCC(C)c1c(O)nc2ccc(Cl)cc2c1OC1CCCC1 (stereo not given)	1100
CCOc1c(O)nc2ccc(F)cc2c1OCC1CCC1	1500
CCCc1c(O)nc2ccc(Cl)cc2c1OCC1CCC1	77

Test system: HeLa
Assay: Inhibitory concentration against human immunodeficiency virus type 1 (with Y181C resistant mutation) was determined in HeLa-CD4 MAGI assay
Type: functional, cell-based
Outline: as §1

Compound	IC50 [nM]
CCOc1c(O)nc2ccc(Cl)cc2c1OCC1CCC1	> 2000
CCCc1c(OC2CCCCC2)c2cc(Cl)ccc2[nH]c1=O	470
CCCc1c(O)nc2ccc(Br)cc2c1OC1CCCC1	> 2000
CCCc1c(O)nc2ccc(F)cc2c1OCC1CCC1	240
CCC(C)c1c(O)nc2ccc(Cl)cc2c1OC1CCCC1 (stereo not given)	320
CCOc1c(O)nc2ccc(F)cc2c1OCC1CCC1	> 2000
CCCc1c(O)nc2ccc(Cl)cc2c1OCC1CCC1	> 2000

Test system: MT4
Assay: Ratio of cytotoxic concentration to that of inhibitory concentration as selectivity index was determined by MT-4 assay
Type: functional, Homo sapiens
Outline: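 Index is the IC50 in uninfected MT4 cells divided by the antiviral IC50 in MT4 cells infected with wild-type HIV-1 or the nevirapine-resistant strain carrying RT mutation Y181C.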

Compound	Ratio
CCOc1c(O)nc2ccc(Cl)cc2c1OCC1CCC1	>8000
CCCc1c(OC2CCCCC2)c2cc(Cl)ccc2[nH]c1=O	>5000
CCCc1c(O)nc2ccc(Br)cc2c1OC1CCCC1	>40000
CCCc1c(O)nc2ccc(F)cc2c1OCC1CCC1	>8000
CCC(C)c1c(O)nc2ccc(Cl)cc2c1OC1CCCC1 (stereo not given)	>40000
CCOc1c(O)nc2ccc(F)cc2c1OCC1CCC1	>8000
CCCc1c(O)nc2ccc(Cl)cc2c1OCC1CCC1	>40000

Test system: HeLa
Assay: Inhibitory concentration against human immunodeficiency virus type 1 (with K103N/G190A resistant mutation) was determined in HeLa-CD4 MAGI assay
Type: functional, cell-based
Outline: as §1

Compound	IC50 [nM]
CCOc1c(O)nc2ccc(Cl)cc2c1OCC1CCC1	> 2000
CCCc1c(OC2CCCCC2)c2cc(Cl)ccc2[nH]c1=O	1000
CCCc1c(O)nc2ccc(Br)cc2c1OC1CCCC1	> 2000
CCCc1c(O)nc2ccc(F)cc2c1OCC1CCC1	> 2000
CCC(C)c1c(O)nc2ccc(Cl)cc2c1OC1CCCC1 (stereo not given)	> 2000
CCOc1c(O)nc2ccc(F)cc2c1OCC1CCC1	> 2000
CCCc1c(O)nc2ccc(Cl)cc2c1OCC1CCC1	1300

Test system: HeLa
Assay: Inhibitory concentration against human immunodeficiency virus type 1 (with V108I/Y181C resistant mutation) was determined in HeLa-CD4 MAGI assay
Type: functional, cell-based
Outline: as §1

Compound	IC50 [nM]
CCOc1c(O)nc2ccc(Cl)cc2c1OCC1CCC1	> 2000
CCCc1c(OC2CCCCC2)c2cc(Cl)ccc2[nH]c1=O	900
CCCc1c(O)nc2ccc(Br)cc2c1OC1CCCC1	520
CCCc1c(O)nc2ccc(F)cc2c1OCC1CCC1	560
CCC(C)c1c(O)nc2ccc(Cl)cc2c1OC1CCCC1 (stereo not given)	> 2000
CCOc1c(O)nc2ccc(F)cc2c1OCC1CCC1	> 2000
CCCc1c(O)nc2ccc(Cl)cc2c1OCC1CCC1	600

Test system: MT4
Assay: Inhibitory concentration against nevirapine resistant strain (with Y181C mutation in HIV-1 RT gene) of human immunodeficiency virus type 1 was determined by MT-4 assay
Type: functional, cell-based

Compound	IC50 [nM]
CCOc1c(O)nc2ccc(Cl)cc2c1OCC1CCC1	2090
CCCc1c(OC2CCCCC2)c2cc(Cl)ccc2[nH]c1=O	760
CCCc1c(O)nc2ccc(Br)cc2c1OC1CCCC1	1700
CCCc1c(O)nc2ccc(F)cc2c1OCC1CCC1	190
CCC(C)c1c(O)nc2ccc(Cl)cc2c1OC1CCCC1 (stereo not given)	290
CCOc1c(O)nc2ccc(F)cc2c1OCC1CCC1	1070
CCCc1c(O)nc2ccc(Cl)cc2c1OCC1CCC1	390

Test system: HeLa
Assay: Inhibitory concentration against human immunodeficiency virus type 1 (with K103N/V108I resistant mutation) was determined in HeLa-CD4 MAGI assay
Type: functional, cell-based
Outline: as §1

Compound	IC50 [nM]
CCOc1c(O)nc2ccc(Cl)cc2c1OCC1CCC1	> 2000
CCCc1c(OC2CCCCC2)c2cc(Cl)ccc2[nH]c1=O	~2000
CCCc1c(O)nc2ccc(Br)cc2c1OC1CCCC1	> 2000
CCCc1c(O)nc2ccc(F)cc2c1OCC1CCC1	> 2000
CCC(C)c1c(O)nc2ccc(Cl)cc2c1OC1CCCC1 (stereo not given)	> 2000
CCOc1c(O)nc2ccc(F)cc2c1OCC1CCC1	> 2000
CCCc1c(O)nc2ccc(Cl)cc2c1OCC1CCC1	> 2000

Test system: HeLa
Assay: Inhibitory concentration against human immunodeficiency virus type 1 (with V106A resistant mutation) was determined in HeLa-CD4 MAGI assay
Type: functional, cell-based
Outline: as §1

Compound	IC50 [nM]
CCOc1c(O)nc2ccc(Cl)cc2c1OCC1CCC1	> 2000
CCCc1c(OC2CCCCC2)c2cc(Cl)ccc2[nH]c1=O	980
CCCc1c(O)nc2ccc(Br)cc2c1OC1CCCC1	430
CCCc1c(O)nc2ccc(F)cc2c1OCC1CCC1	1700
CCC(C)c1c(O)nc2ccc(Cl)cc2c1OC1CCCC1 (stereo not given)	> 2000
CCOc1c(O)nc2ccc(F)cc2c1OCC1CCC1	> 2000
CCCc1c(O)nc2ccc(Cl)cc2c1OCC1CCC1	124

Test system: HeLa
Assay: Inhibitory concentration against human immunodeficiency virus type 1 (with Y188C resistant mutation) was determined in HeLa-CD4 MAGI assay
Type: functional, cell-based
Outline: as §1

Compound	IC50 [nM]
CCOc1c(O)nc2ccc(Cl)cc2c1OCC1CCC1	390
CCCc1c(OC2CCCCC2)c2cc(Cl)ccc2[nH]c1=O	12
CCCc1c(O)nc2ccc(Br)cc2c1OC1CCCC1	9
CCCc1c(O)nc2ccc(F)cc2c1OCC1CCC1	60
CCC(C)c1c(O)nc2ccc(Cl)cc2c1OC1CCCC1 (stereo not given)	670
CCOc1c(O)nc2ccc(F)cc2c1OCC1CCC1	360
CCCc1c(O)nc2ccc(Cl)cc2c1OCC1CCC1	16

Test system: HeLa
Assay: Inhibitory concentration against human immunodeficiency virus type 1 (with K103N/Y181C resistant mutation) was determined in HeLa-CD4 MAGI assay
Type: functional, cell-based
Outline: as §1

Compound	IC50 [nM]
CCOc1c(O)nc2ccc(Cl)cc2c1OCC1CCC1	> 2000
CCCc1c(OC2CCCCC2)c2cc(Cl)ccc2[nH]c1=O	> 2000
CCCc1c(O)nc2ccc(Br)cc2c1OC1CCCC1	> 2000
CCCc1c(O)nc2ccc(F)cc2c1OCC1CCC1	> 2000
CCC(C)c1c(O)nc2ccc(Cl)cc2c1OC1CCCC1 (stereo not given)	> 2000
CCOc1c(O)nc2ccc(F)cc2c1OCC1CCC1	> 2000
CCCc1c(O)nc2ccc(Cl)cc2c1OCC1CCC1	> 2000

Test system: HeLa
Assay: Inhibitory concentration against human immunodeficiency virus type 1 (with G190A resistant mutation) was determined in HeLa-CD4 MAGI assay
Type: functional, cell-based
Outline: as §1

Compound	IC50 [nM]
CCOc1c(O)nc2ccc(Cl)cc2c1OCC1CCC1	170
CCCc1c(OC2CCCCC2)c2cc(Cl)ccc2[nH]c1=O	54
CCCc1c(O)nc2ccc(Br)cc2c1OC1CCCC1	32
CCCc1c(O)nc2ccc(F)cc2c1OCC1CCC1	46
CCC(C)c1c(O)nc2ccc(Cl)cc2c1OC1CCCC1 (stereo not given)	~2000
CCOc1c(O)nc2ccc(F)cc2c1OCC1CCC1	86
CCCc1c(O)nc2ccc(Cl)cc2c1OCC1CCC1	15

Test system: HeLa
Assay: Inhibitory concentration against human immunodeficiency virus type 1 (with K103N resistant mutation) was determined in HeLa-CD4 MAGI assay
Type: functional, cell-based
Outline: as §1

Compound	IC50 [nM]
CCOc1c(O)nc2ccc(Cl)cc2c1OCC1CCC1	> 2000
CCCc1c(OC2CCCCC2)c2cc(Cl)ccc2[nH]c1=O	> 2000
CCCc1c(O)nc2ccc(Br)cc2c1OC1CCCC1	> 2000
CCCc1c(O)nc2ccc(F)cc2c1OCC1CCC1	1800
CCC(C)c1c(O)nc2ccc(Cl)cc2c1OC1CCCC1 (stereo not given)	970
CCOc1c(O)nc2ccc(F)cc2c1OCC1CCC1	> 2000
CCCc1c(O)nc2ccc(Cl)cc2c1OCC1CCC1	980

Test system: HeLa
Assay: Inhibitory concentration against human immunodeficiency virus type 1 (with V106A/Y181C resistant mutation) was determined in HeLa-CD4 MAGI assay
Type: functional, cell-based
Outline: as §1

Compound	IC50 [nM]
CCOc1c(O)nc2ccc(Cl)cc2c1OCC1CCC1	> 2000
CCCc1c(OC2CCCCC2)c2cc(Cl)ccc2[nH]c1=O	1100
CCCc1c(O)nc2ccc(Br)cc2c1OC1CCCC1	> 2000
CCCc1c(O)nc2ccc(F)cc2c1OCC1CCC1	1700
CCC(C)c1c(O)nc2ccc(Cl)cc2c1OC1CCCC1 (stereo not given)	~2000
CCOc1c(O)nc2ccc(F)cc2c1OCC1CCC1	> 2000
CCCc1c(O)nc2ccc(Cl)cc2c1OCC1CCC1	630

Test system: MT4
Assay: Inhibitory concentration against wild type human immunodeficiency virus type 1 was determined by MT-4 assay
Type: functional, cell-based

Compound	IC50 [nM]
CCOc1c(O)nc2ccc(Cl)cc2c1OCC1CCC1	290
CCCc1c(OC2CCCCC2)c2cc(Cl)ccc2[nH]c1=O	58
CCCc1c(O)nc2ccc(Br)cc2c1OC1CCCC1	120
CCCc1c(O)nc2ccc(F)cc2c1OCC1CCC1	69
CCC(C)c1c(O)nc2ccc(Cl)cc2c1OC1CCCC1 (stereo not given)	9
CCOc1c(O)nc2ccc(F)cc2c1OCC1CCC1	470
CCCc1c(O)nc2ccc(Cl)cc2c1OCC1CCC1	72
